# Source: ChEMBL document CHEMBL4622949, “A chalcone derivative binds a putative allosteric site of YopH: Inhibition of a virulence factor of Yersinia” (Bioorg Med Chem Lett, 2020)
# The source made the active and inactive calls. The calls are words filed in the database; no cut-off is given here.
# Key:
# [1] = molecular target: T1, Tyrosine-protein phosphatase non-receptor type 22 (Homo sapiens, UniProt Q9Y2R2); assay: Inhibition of LYP (unknown origin) at 25 uM using pNPP as substrate relative to control
# T1 sequence (Q9Y2R2 whole entry): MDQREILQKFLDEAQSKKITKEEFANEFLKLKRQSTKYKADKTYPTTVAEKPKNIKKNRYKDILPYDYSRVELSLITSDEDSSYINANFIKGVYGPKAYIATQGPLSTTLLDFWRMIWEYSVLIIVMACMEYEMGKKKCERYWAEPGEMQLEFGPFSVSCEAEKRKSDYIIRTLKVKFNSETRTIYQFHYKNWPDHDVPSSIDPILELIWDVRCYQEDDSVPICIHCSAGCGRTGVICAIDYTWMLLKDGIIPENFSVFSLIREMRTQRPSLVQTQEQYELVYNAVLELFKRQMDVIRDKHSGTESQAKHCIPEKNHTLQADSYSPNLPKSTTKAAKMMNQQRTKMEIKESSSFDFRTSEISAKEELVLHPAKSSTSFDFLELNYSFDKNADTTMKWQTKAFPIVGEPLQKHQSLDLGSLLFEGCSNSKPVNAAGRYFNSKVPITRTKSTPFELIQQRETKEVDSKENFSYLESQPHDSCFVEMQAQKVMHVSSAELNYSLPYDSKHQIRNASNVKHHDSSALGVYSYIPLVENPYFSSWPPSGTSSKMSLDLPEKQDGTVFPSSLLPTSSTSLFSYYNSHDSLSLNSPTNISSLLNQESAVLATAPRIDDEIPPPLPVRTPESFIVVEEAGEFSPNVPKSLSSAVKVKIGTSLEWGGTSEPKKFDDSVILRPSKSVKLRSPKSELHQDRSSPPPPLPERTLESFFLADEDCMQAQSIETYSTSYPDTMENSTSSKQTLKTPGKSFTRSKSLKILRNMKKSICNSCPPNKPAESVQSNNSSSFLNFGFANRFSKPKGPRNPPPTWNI
# [2] = molecular target: T1, Tyrosine-protein phosphatase non-receptor type 22; assay: Inhibition of LYP (unknown origin) using pNPP as substrate
# [3] = molecular target: T2, Tyrosine-protein phosphatase non-receptor type 12 (Homo sapiens, UniProt Q05209); assay: Inhibition of PTP-PEST (unknown origin)
# T2 sequence (Q05209 whole entry): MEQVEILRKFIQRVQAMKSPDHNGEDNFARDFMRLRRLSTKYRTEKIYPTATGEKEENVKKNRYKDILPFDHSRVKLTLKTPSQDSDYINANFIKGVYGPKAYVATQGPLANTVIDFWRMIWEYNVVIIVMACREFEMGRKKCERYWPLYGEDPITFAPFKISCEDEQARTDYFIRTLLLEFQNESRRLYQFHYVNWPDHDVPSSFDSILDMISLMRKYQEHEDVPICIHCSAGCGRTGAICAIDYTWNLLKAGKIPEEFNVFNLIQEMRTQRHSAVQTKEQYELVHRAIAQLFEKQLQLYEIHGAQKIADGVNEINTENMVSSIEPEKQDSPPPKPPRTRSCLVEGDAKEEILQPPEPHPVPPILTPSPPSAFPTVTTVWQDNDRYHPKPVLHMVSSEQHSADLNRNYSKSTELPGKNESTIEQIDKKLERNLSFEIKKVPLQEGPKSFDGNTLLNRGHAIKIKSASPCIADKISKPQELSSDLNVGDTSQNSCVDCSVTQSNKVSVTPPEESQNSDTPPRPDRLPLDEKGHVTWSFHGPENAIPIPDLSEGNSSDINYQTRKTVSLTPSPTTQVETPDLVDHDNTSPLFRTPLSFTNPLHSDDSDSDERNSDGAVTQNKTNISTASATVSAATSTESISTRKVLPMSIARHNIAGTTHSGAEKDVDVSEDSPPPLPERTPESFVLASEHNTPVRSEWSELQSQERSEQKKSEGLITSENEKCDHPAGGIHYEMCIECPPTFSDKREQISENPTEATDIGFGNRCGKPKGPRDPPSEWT
# Summary of the method: (§1)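 Inhibition of the PTP panel, run in three independent experiments. Values are the average of the individual means ± SD.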
# [4] = molecular target: T3, Tyrosine-protein phosphatase non-receptor type 1 (Homo sapiens, UniProt P18031); assay: Inhibition of human PTP1B; summary of the method: as §1
# T3 sequence (P18031 whole entry): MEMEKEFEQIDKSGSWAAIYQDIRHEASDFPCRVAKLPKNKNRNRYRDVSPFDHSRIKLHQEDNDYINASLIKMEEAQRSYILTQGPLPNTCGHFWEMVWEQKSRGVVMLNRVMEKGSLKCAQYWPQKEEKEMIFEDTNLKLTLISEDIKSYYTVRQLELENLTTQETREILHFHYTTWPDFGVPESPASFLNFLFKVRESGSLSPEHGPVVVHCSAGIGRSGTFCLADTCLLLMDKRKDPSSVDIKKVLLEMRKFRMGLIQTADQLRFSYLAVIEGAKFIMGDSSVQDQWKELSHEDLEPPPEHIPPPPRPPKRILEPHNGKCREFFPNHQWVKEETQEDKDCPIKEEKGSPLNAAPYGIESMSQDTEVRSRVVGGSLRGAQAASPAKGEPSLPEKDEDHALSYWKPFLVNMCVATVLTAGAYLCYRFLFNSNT
# [5] = molecular target: T4, Low molecular weight protein-tyrosine phosphatase A (Mycobacterium tuberculosis, UniProt P9WIA1); assay: Inhibition of Mycobacterium tuberculosis PtpA; summary of the method: as §1
# T4 sequence (P9WIA1 whole entry): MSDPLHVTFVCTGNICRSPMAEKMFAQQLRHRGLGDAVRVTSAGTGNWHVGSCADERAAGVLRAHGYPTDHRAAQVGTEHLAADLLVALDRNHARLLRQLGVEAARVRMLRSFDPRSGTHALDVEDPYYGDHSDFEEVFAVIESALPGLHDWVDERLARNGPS
# [6] = molecular target: T5, Phosphotyrosine protein phosphatase (Mycobacterium tuberculosis, UniProt A0A045ISB3); assay: Inhibition of Mycobacterium tuberculosis PtpB; summary of the method: as §1
# T5 sequence (A0A045ISB3 whole entry): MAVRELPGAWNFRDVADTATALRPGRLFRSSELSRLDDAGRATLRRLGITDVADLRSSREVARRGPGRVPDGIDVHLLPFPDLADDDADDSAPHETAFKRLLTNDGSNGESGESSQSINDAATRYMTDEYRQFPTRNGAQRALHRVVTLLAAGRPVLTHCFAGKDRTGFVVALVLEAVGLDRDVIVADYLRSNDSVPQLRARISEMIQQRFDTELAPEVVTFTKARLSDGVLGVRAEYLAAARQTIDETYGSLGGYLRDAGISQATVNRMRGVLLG
# [7] = molecular target: T1, Tyrosine-protein phosphatase non-receptor type 22; assay: Competitive inhibition of LYP (unknown origin) assessed as inhibition constant using varying level of pNPP as substrate by Lineweaver-Burk plot analysis
# [8] = molecular target: T2, Tyrosine-protein phosphatase non-receptor type 12; assay: Competitive inhibition of PTP-PEST (unknown origin) assessed as inhibition constant using varying level of pNPP as substrate by Lineweaver-Burk plot analysis
# [9] = molecular target: T3, Tyrosine-protein phosphatase non-receptor type 1; assay: Non-competitive inhibition of human PTP1B assessed as inhibition constant using varying level of pNPP as substrate by Lineweaver-Burk plot analysis
# [10] = molecular target: T4, Low molecular weight protein-tyrosine phosphatase A; assay: Non-competitive inhibition of Mycobacterium tuberculosis PtpA assessed as inhibition constant using varying level of pNPP as substrate by Lineweaver-Burk plot analysis
# [11] = molecular target: T5, Phosphotyrosine protein phosphatase; assay: Competitive inhibition of Mycobacterium tuberculosis PtpB assessed as inhibition constant using varying level of pNPP as substrate by Lineweaver-Burk plot analysis
# [12] = molecular target: T6, Tyrosine-protein phosphatase YopH (Yersinia enterocolitica, UniProt P15273); assay: Inhibition of Yersinia enterocolitica YopH; summary of the method: as §1
# [13] = molecular target: T6, Tyrosine-protein phosphatase YopH; assay: Non-competitive inhibition of Yersinia enterocolitica YopH assessed as inhibition constant using varying level of pNPP as substrate by Lineweaver-Burk plot analysis
# [14] = Selectivity index, ratio of IC50 for PTP-PEST (unknown origin) to IC50 for LYP (unknown origin) using pNPP as substrate; settings: human
# [15] = Selectivity index, ratio of IC50 for human PTP1B to IC50 for LYP (unknown origin) using pNPP as substrate
# [16] = Selectivity index, ratio of IC50 for Mycobacterium tuberculosis PtpA to IC50 for LYP (unknown origin) using pNPP as substrate
# [17] = Selectivity index, ratio of IC50 for Mycobacterium tuberculosis PtpB to IC50 for LYP (unknown origin) using pNPP as substrate
# [18] = Selectivity index, ratio of IC50 for Yersinia enterocolitica YopH to IC50 for LYP (unknown origin) using pNPP as substrate
# [19] = molecular target: T1, Tyrosine-protein phosphatase non-receptor type 22; assay: Reversible inhibition of LYP (unknown origin) assessed as enzyme recovery activity by dilution assay relative to control; design: scale not given: the % may be the effect or the level left
# Summary of the method: (§2)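 Reversibility tested by preincubation and dilution: enzyme preincubated with inhibitor, then diluted, and recovered phosphatase activity expressed as a percentage of control.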
# [20] = molecular target: T2, Tyrosine-protein phosphatase non-receptor type 12; assay: Reversible inhibition of PTP-PEST (unknown origin) assessed as enzyme recovery activity by dilution assay relative to control; design: scale not given: the % may be the effect or the level left; summary of the method: as §2
# [21] = molecular target: T7, Low molecular weight protein-tyrosine phosphatase A (Mycobacterium tuberculosis) (UniProt P9WIA1); assay: Reversible inhibition of Mycobacterium tuberculosis PtpA assessed as enzyme recovery activity by dilution assay relative to control; design: scale not given: the % may be the effect or the level left; summary of the method: as §2
# T7 sequence (whole entry): T4 sequence (P9WIA1 whole entry)
# [22] = molecular target: T8, Phosphotyrosine protein phosphatase (Mycobacterium tuberculosis) (UniProt A0A045ISB3); assay: Reversible inhibition of Mycobacterium tuberculosis PtpB assessed as enzyme recovery activity by dilution assay relative to control; design: scale not given: the % may be the effect or the level left; summary of the method: as §2
# T8 sequence (whole entry): T5 sequence (A0A045ISB3 whole entry)
# [23] = molecular target: T3, Tyrosine-protein phosphatase non-receptor type 1; assay: Reversible inhibition of human PTP1B assessed as enzyme recovery activity by dilution assay relative to control; design: scale not given: the % may be the effect or the level left; summary of the method: as §2
# [24] = molecular target: Tyrosine-protein phosphatase YopH (Yersinia enterocolitica) (UniProt P15273); assay: Irreversible inhibition of Yersinia enterocolitica YopH assessed as enzyme recovery activity by dilution assay relative to control; design: scale not given: the % may be the effect or the level left; summary of the method: as §2
# [25] = molecular target: Tyrosine-protein phosphatase YopH (Yersinia enterocolitica) (UniProt P15273); assay: Potency index, ratio of chicoric-acid IC50 to test compound IC50 for inhibition of Yersinia enterocolitica YopH
# [26] = molecular target: Tyrosine-protein phosphatase YopH (Yersinia enterocolitica) (UniProt P15273); assay: Binding affinity of Yersinia enterocolitica YopH assessed as structural changes in protein by measuring emission spectra by fluorescence assay
# Summary of the method: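 Intrinsic fluorescence emission spectrum of YopH (λmax 328 nm) recorded in the presence of ligand; quenching and any shift in λmax monitored as the read-out for structural change.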
# [27] = molecular target: Tyrosine-protein phosphatase YopH (Yersinia enterocolitica) (UniProt P15273); assay: Binding affinity of Yersinia enterocolitica YopH assessed as protein stabilization by measuring change in melting temperature by thermal denaturation assay
# Summary of the method: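 YopH thermal denaturation profile recorded with and without ligand at 50 µM; melting temperature (Tm) compared between the two.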
# [28] = tested on: Yersinia enterocolitica; assay: Antibacterial activity against Yersinia enterocolitica assessed as inhibition of bacterial growth at 8 to 250 uM after 48 hrs relative to control; assay type: functional
# Sequence of Tyrosine-protein phosphatase YopH (Yersinia enterocolitica) (P15273 whole entry): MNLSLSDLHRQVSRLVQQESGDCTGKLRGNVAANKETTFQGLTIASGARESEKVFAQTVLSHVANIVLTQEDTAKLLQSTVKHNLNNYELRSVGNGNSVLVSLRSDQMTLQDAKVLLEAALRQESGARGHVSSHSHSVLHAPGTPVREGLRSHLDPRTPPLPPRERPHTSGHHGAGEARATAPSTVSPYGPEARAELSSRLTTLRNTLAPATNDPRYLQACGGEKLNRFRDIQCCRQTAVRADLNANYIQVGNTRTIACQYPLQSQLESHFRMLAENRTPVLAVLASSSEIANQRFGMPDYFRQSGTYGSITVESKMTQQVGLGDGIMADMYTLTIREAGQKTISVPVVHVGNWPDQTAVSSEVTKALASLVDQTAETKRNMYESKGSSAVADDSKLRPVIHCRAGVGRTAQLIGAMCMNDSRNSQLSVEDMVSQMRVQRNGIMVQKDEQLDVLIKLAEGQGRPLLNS
# T6 sequence (P15273 whole entry): as above
smiles,measurement,setting,value
COc1cc(OC)cc(C(=O)/C=C/c2ccc(C(=O)O)cc2)c1,inhibition at 25 µM,[1],4.6%
O=C1COc2ccc(C(=O)/C=C/c3ccc(C(=O)O)cc3)cc2N1,inhibition at 25 µM,[1],33.2%
O=C(O)c1ccc(/C=C/C(=O)c2ccccc2O)cc1,inhibition at 25 µM,[1],11.7%
O=C(O)c1ccc(/C=C/C(=O)c2cccc([N+](=O)[O-])c2)cc1,inhibition at 25 µM,[1],57.9%
same,IC50,[2],11.5 µM
same,IC50,[3],10.9 µM
same,IC50,[4],3.2 µM
same,IC50,[5],3 µM
same,IC50,[6],2300 nM
same,Ki,[7],1900 nM
same,Ki,[8],1000 nM
same,Ki,[9],1400 nM
same,Ki,[10],800 nM
same,Ki,[11],400 nM
same,IC50,[12],2600 nM
same,Ki,[13],1000 nM
same,Ratio IC50,[14],0.94
same,Ratio IC50,[15],0.28
same,Ratio IC50,[16],0.26
same,Ratio IC50,[17],0.19
same,Ratio IC50,[18],0.22
same,Activity,[19],76%
same,Activity,[20],71%
same,Activity,[21],76%
same,Activity,[22],81%
same,Activity,[23],45%
same,Activity,[24],10%
same,Ratio IC50,[25],145
same,Activity,[26],inactive
same,ΔTm,[27],1.5 °C
same,inhibition (INH),[28],20%
O=C(O)c1ccc(/C=C/C(=O)c2ccc(Br)cc2)cc1,inhibition at 25 µM,[1],15.7%
COc1ccc(C(=O)/C=C/c2ccc(C(=O)O)cc2)cc1,inhibition at 25 µM,[1],8.4%
O=C(O)c1ccc(/C=C/C(=O)c2cccc3ccccc23)cc1,inhibition at 25 µM,[1],10.3%
Cc1ccc(C(=O)/C=C/c2ccc(C(=O)O)cc2)cc1,inhibition at 25 µM,[1],9.5%
COc1cc(C(=O)/C=C/c2ccc(C(=O)O)cc2)ccc1O,inhibition at 25 µM,[1],9.1%
